Measurements pooled from the literature.
Lines come from different studies, so protocols differ.
Sample: plasma

COc1ccc(-c2c(Nc3ccccn3)[nH]c3c(C4=CCCCC4)c(-c4ccccc4)nn3c2=O)cc1
Cmax (human; oral, 100 mg once daily, multiple doses, patients): 3490 ng/mL

OC[C@H]1O[C@@H](c2cc(Cc3ccc(C4CC4)cc3)c(Cl)c3c2CCO3)[C@H](O)[C@@H](O)[C@@H]1O
Cmax (human; oral, 0.3 mg, single dose, fed): 3.74 ng/mL

C=CC(=O)NC1CCN(c2ncc3ncnc(Nc4ccc(Oc5ccc6c(c5)ncn6C)c(C)c4)c3n2)CC1
Cmax (male human; intravenous, 100 µg, single dose, healthy volunteers): 0.583 nM

CC(=O)N(C)[C@H]1CCN(C(=O)c2cnc3c(c2)C[C@](C)(c2ccc(F)cc2)N3)C1
Cmax (male human; oral, 30 mg, multiple doses, once daily, steady state): 797 nM

CC(C)n1c(C2CCNCC2)nc2c([N+](=O)[O-])c(Br)c(Br)cc21
Cmax (human; oral, 25 mg, patients): 8.77 ng/mL

O=C(COc1ccc(Cl)cc1)NC12CC(c3nnc([C@H]4C[C@@H](OC(F)(F)F)C4)o3)(C1)C2
Cmax (human; oral, 145 mg, multiple doses, once daily, steady state, healthy volunteers): 9280 nM

COc1ccc2c(c1)CN(C(=O)CCN1CCC(Cc3ccccc3)CC1)CC[S@@+]2[O-]
Cmax (male human; intravenous, 0.01 mg/kg, healthy volunteers): 21.9 ng/mL

Cc1cc(-c2nccc3c2ccn3CC(=O)Nc2ccc(-c3cnccn3)cn2)ccn1
Cmax (human; oral, 20 mg, single dose): 188 nM
